# What was measured:
# [1] = Solubility of curcumin in various vehicles; assay type: physicochemical
# Summary of the method: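 Excess test compound was shaken in 1 mL vehicle in a water bath at room temperature for 48 h. It was then centrifuged at 12,000 rpm for 10 min and passed through a 0.45 μm filter, and the supernatant was diluted in methanol. Quantified by HPLC: C18 column (5 μm, 4.6 × 250 mm) at room temperature, methanol:water (3.6% glacial acetic acid) 73:27 v/v, 1.0 mL/min, detection at 428 nm.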
# Hela cells = assay: MTT cytotoxicity assay; assay type: cell-based; conditions: Homo sapiens, 24 h, read-out: IC50 (50% cell killing)
# Summary of the method: (§1)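 Cells were kept in folate-free RPMI 1640 with 10% FBS at 37°C and 5% CO2, then seeded at 5000/well and left to attach for 24 h. Test compound was given free (DMSO), in SMEDDS or in FSMEDDS, ±1 mM free folate, at 1, 5, 10, 20 and 40 μM for 24 h at 37°C. After three PBS washes, MTT was added for 4 h, formazan dissolved in DMSO, and OD read at 570 nm. Triplicates; IC50 from concentration–viability curves.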
# HT-29 cells = assay: MTT cytotoxicity assay; assay type: cell-based; conditions: Homo sapiens, HT-29, 24 h, read-out: IC50 (50% cell killing)
# Summary of the method: as §1
# [2] = cited from earlier work
structure (smiles),measurement,setting,value
COc1cc(/C=C/C(=O)CC(=O)/C=C/c2ccc(O)c(OC)c2)ccc1O [curcumin],solubility at 48 h,"[1]; Capryol 90 (oil), oil or lipid, thermodynamic from solid",9430 ± 800 µg/mL
same,solubility at 48 h,"[1]; Cremophor EL (surfactant), organic solvent or mixture, thermodynamic from solid",65800 ± 4800 µg/mL
same,solubility at 48 h,"[1]; Emulsifier OP (surfactant), organic solvent or mixture, thermodynamic from solid",5160 ± 1030 µg/mL
same,solubility at 48 h,[1]; Labrafil M1944CS (oil),3170 ± 130 µg/mL
same,solubility at 48 h,"[1]; Labrasol (surfactant), organic solvent or mixture, thermodynamic from solid",99300 ± 1730 µg/mL
same,solubility at 48 h,"[1]; PEG 400 (cosurfactant), organic solvent or mixture, thermodynamic from solid",159800 ± 480 µg/mL
same,solubility at 48 h,"[1]; Tween 80 (surfactant), organic solvent or mixture, thermodynamic from solid",4860 ± 1150 µg/mL
same,solubility at 48 h,"[1]; castor oil (oil), oil or lipid, thermodynamic from solid",1560 ± 470 µg/mL
same,solubility at 48 h,"[1]; ethanol (cosurfactant), organic solvent or mixture, thermodynamic from solid",5980 ± 630 µg/mL
same,solubility at 48 h,"[1]; ethyl oleate (oil), oil or lipid, thermodynamic from solid",1040 ± 20 µg/mL
same,solubility at 48 h,"[1]; isopropyl myristate (oil), oil or lipid, thermodynamic from solid",510 ± 50 µg/mL
same,IC50,Hela cells,30.4 ± 1.71 µM
same,IC50,HT-29 cells,25.6 ± 2.23 µM
same,Solubility of curcumin in the aqueous medium,[2],about 11 ng/g

# From article PMC3263408 (International Journal of Nanomedicine, 2012)
